From paper PMC8268672 (Bioorganic Chemistry, 2021)
≈ marks a conversion by molar mass, not a printed value. Like-named read-outs stand apart in the source and are kept apart here.

Tests used:
[1] = test system: Influenza A/H1N1 A/Ned/378/05; experiment: CPE reduction assay in MDCK cells; format: cell-based; conditions: Influenza A virus
Para-influenza-3 virus = experiment: CPE reduction assay in Vero cells; format: cell-based, Parainfluenza-3 virus; conditions: Vero, read-out: Antiviral EC50, Para-influenza-3 virus
[2] = test system: Staphylococcus aureus (ATCC 29213); experiment: Agar disk diffusion, inhibition zone; format: cell-based; conditions: 100 µg/8 mm disc, triplicate, mean ± SD
In short: (§1)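 Agar disk diffusion on Mueller-Hinton agar plates seeded with a standard bacterial suspension. Test compound stock in DMSO, diluted with distilled water; 8 mm sterile filter-paper discs soaked in the solution. Ampicillin was the reference. Plates incubated at 35 °C for 24 h, in triplicate. Read-out is the average inhibition-zone diameter (mm) around each disc.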

[3] = test system: Klebsiella aerogenes (NCIM-2098); experiment: Agar disk diffusion, inhibition zone; format: cell-based; conditions: 100 µg/8 mm disc, triplicate, mean ± SD
[4] = test system: Streptococcus pneumonia (ATCC 49619); experiment: Agar disk diffusion, inhibition zone; format: cell-based; conditions: 100 µg/8 mm disc, triplicate, mean ± SD
Sindbis virus = experiment: CPE reduction assay in Vero cells; format: cell-based; conditions: read-out: Antiviral EC50, Sindbis virus
Adeno virus-2 = experiment: CPE reduction assay in HEL cells; format: cell-based; conditions: read-out: Antiviral EC50, Adeno virus-2
[5] = test system: Bacillus cereus (NCIM-2458); experiment: Agar disk diffusion, inhibition zone; format: cell-based; conditions: 100 µg/8 mm disc, triplicate, mean ± SD
[6] = test system: Pseudomonas aeruginosa (MCCB 0035); experiment: Agar disk diffusion, inhibition zone; format: cell-based; conditions: 100 µg/8 mm disc, triplicate, mean ± SD
[7] = test system: Influenza A/H3N2 A/HK/7/87; experiment: CPE reduction assay in MDCK cells; format: cell-based; conditions: Influenza A virus
[8] = test system: Aspergillus fumigatus (NCIM 2081); experiment: Agar disk diffusion, inhibition zone; format: cell-based; conditions: 100 µg/8 mm disc, triplicate, mean ± SD
[9] = test system: Aspergillus niger (NCIM 2191); experiment: Agar disk diffusion, inhibition zone; format: cell-based; conditions: 100 µg/8 mm disc, triplicate, mean ± SD
In short: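 For the fungal strain, discs soaked in test compound solution (DMSO stock diluted with distilled water) sat on seeded Mueller-Hinton agar. Clotrimazole was the reference. Incubation ran 48 h at 35 °C, in triplicate. Zone of growth inhibition recorded in mm as the mean diameter around each disc.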

Vaccinia virus = experiment: microbe, parasite or virus in culture; format: cell-based; conditions: Orthopoxvirus vaccinia, HEL, read-out: Antiviral EC50, Vaccinia virus
[10] = test system: Escherichia coli (ATCC 8739); experiment: Agar disk diffusion, inhibition zone; format: cell-based; conditions: 100 µg/8 mm disc, triplicate, mean ± SD
In short: as §1

Vero cells = conditions: Vero cell cultures; microscopically detectable alteration of normal cell morphology
MT4 cells = conditions: MT4 cell cultures; colorimetric MTT cell viability assay
[11] = test system: Cryptococcus neoformans (ATCC 9011); experiment: Agar disk diffusion, inhibition zone; format: cell-based; conditions: 100 µg/8 mm disc, triplicate, mean ± SD
[12] = test system: Madin Darby canine kidney (MDCK) cells; conditions: dog
Yellow Fever virus = experiment: microbe, parasite or virus in culture; format: cell-based; conditions: Yellow fever virus, Vero, read-out: Antiviral EC50, Yellow Fever virus
[13] = test system: Human embryonic lung (HEL) cells; conditions: HEL cell cultures; microscopically detectable alteration of normal cell morphology
Reovirus-1 = experiment: CPE reduction assay in Vero cells; format: cell-based; conditions: read-out: Antiviral EC50, Reovirus-1
[14] = test system: Escherichia coli (ATCC 8739); experiment: MIC, broth microdilution; format: cell-based; conditions: ATCC8739, read-out: Minimum inhibitory concentration (MIC), EC
In short: (§2)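 Broth microdilution per CLSI in Mueller-Hinton broth, using two-fold serial dilutions of test compound and reference drugs from 512 to 0.25. Bacterial broth cultures were grown 2-6 h to 0.5 McFarland turbidity, then diluted with sterile solution to the final inoculum. MIC is reported in µg/mL.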

[15] = test system: Candida albicans (NCIM 2087); experiment: Agar disk diffusion, inhibition zone; format: cell-based; conditions: 100 µg/8 mm disc, triplicate, mean ± SD
Punta Toro virus = experiment: CPE reduction assay in Vero cells; format: cell-based; conditions: read-out: Antiviral EC50, Punta Toro virus
[16] = test system: Aspergillus niger (NCIM 2191); experiment: MIC, broth microdilution; format: cell-based; conditions: NCIM2191, read-out: Minimum inhibitory concentration (MIC), AN
In short: (§3)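 Antifungal MICs by CLSI broth microdilution in Sabouraud liquid medium. Test compounds and standard drugs are serially diluted two-fold from 512 to 0.25. The fungal broth culture is grown 24 h at 35 °C to a 0.5 McFarland turbidity, then adjusted with sterile solution to the final inoculum.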

[17] = test system: Aspergillus fumigatus (NCIM 2081); experiment: MIC, broth microdilution; format: cell-based; conditions: NCIM2081, read-out: Minimum inhibitory concentration (MIC), AF
In short: as §3

[18] = test system: Pseudomonas aeruginosa (MCCB 0035); experiment: MIC, broth microdilution; format: cell-based; conditions: read-out: Minimum inhibitory concentration (MIC), PA
In short: as §2

Influenza B B/Ned/537/05 = experiment: CPE reduction assay in MDCK cells; format: cell-based; conditions: Influenza B virus, read-out: Antiviral EC50, Influenza B B/Ned/537/05, MTS
[19] = test system: Salmonella typhimurium (NCIM-2501); experiment: Agar disk diffusion, inhibition zone; format: cell-based; conditions: 100 µg/8 mm disc, triplicate, mean ± SD
[20] = test system: Lactobacillus casei (NCIM-2651); experiment: Agar disk diffusion, inhibition zone; format: cell-based; conditions: 100 µg/8 mm disc, triplicate, mean ± SD
[21] = test system: Klebsiella aerogenes (NCIM-2098); experiment: MIC, broth microdilution; format: cell-based; conditions: NCIM2098, read-out: Minimum inhibitory concentration (MIC), KA
In short: (§4)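 Antibacterial MICs by CLSI broth microdilution in Mueller-Hinton broth. Test compounds and standard drugs are serially diluted two-fold from 512 to 0.25. The bacterial broth culture is grown 2-6 h to a 0.5 McFarland turbidity, then adjusted with sterile solution to the final inoculum.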

[22] = test system: Candida albicans (NCIM 2087); experiment: MIC, broth microdilution; format: cell-based; conditions: NCIM2087, read-out: Minimum inhibitory concentration (MIC), CA
In short: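 CLSI broth microdilution in Sabouraud liquid medium, with test compound two-fold serially diluted from 512 to 0.25. Fungal broth culture grown 24 h at 35 °C to 0.5 McFarland turbidity, then adjusted with sterile solution to a final […] inoculum. MIC expressed in µg/mL.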

[23] = test system: Bacillus cereus (NCIM-2458); experiment: MIC, broth microdilution; format: cell-based; conditions: NCIM2458, read-out: Minimum inhibitory concentration (MIC), BC
In short: as §2

Human Coronavirus (229E) = experiment: CPE reduction assay in HEL cells; format: cell-based; conditions: read-out: Antiviral EC50, Human Coronavirus (229E)
[24] = test system: Staphylococcus aureus (ATCC 29213); experiment: MIC, broth microdilution; format: cell-based; conditions: ATCC29213, read-out: Minimum inhibitory concentration (MIC), SA
In short: as §4

[25] = test system: Cryptococcus neoformans (ATCC 9011); experiment: MIC, broth microdilution; format: cell-based; conditions: ATCC9011, read-out: Minimum inhibitory concentration (MIC), CN
In short: as §3

Coxsackie virus B4 = experiment: CPE reduction assay in Vero cells; format: cell-based; conditions: Enterovirus B, read-out: Antiviral EC50, Coxsackie virus B4
[26] = read-out: Antiviral EC50, Influenza A/H1N1 A/Ned/378/05, MTS
[27] = read-out: Antiviral EC50, Influenza A/H1N1 A/Ned/378/05, visual CPE score
[28] = read-out: Antiviral EC50, Influenza A/H3N2 A/HK/7/87, MTS
[29] = read-out: Antiviral EC50, Influenza A/H3N2 A/HK/7/87, visual CPE score

Row | Structure (SMILES) | EC50 [1, 26] [µM] | EC50 [1, 27] [µM] | EC50 (Para-influenza-3 virus) [µM] | Diameter of growth inhibition zone, SA [2] [mm] | Diameter of growth inhibition zone, KA [3] [mm] | Diameter of growth inhibition zone, SP [4] [mm] | EC50 (Sindbis virus) [µM] | EC50 (Adeno virus-2) [µM] | Diameter of growth inhibition zone, BC [5] [mm] | Diameter of growth inhibition zone, PA [6] [mm] | EC50 [7, 28] [µM] | EC50 [7, 29] [µM] | Diameter of growth inhibition zone, AF [8] [mm] | Diameter of growth inhibition zone, AN [9] [mm] | EC50 (Vaccinia virus) [µM] | Diameter of growth inhibition zone, EC [10] [mm] | Minimum cytotoxic conc. (Vero cells) [µM] | Minimum cytotoxic conc. (MT4 cells) [µM] | Diameter of growth inhibition zone, CN [11] [mm] | Cytotoxicity, Minimum cytotoxic conc. [12] [µM] | other results
1 | Cc1ccc(S(=O)(=O)N2C(=O)CSC2c2ccccc2Cl)cc1 (stereo not drawn) [5e, 2-(2-Chlorophenyl)-3-[(4-methylphenyl)sulfonyl]-1,3-thiazolidin-4-one] | > 100 | > 100 | > 100 | 17 ± 3.6 | 12 ± 0.5 | 10 ± 1.32 | > 100 | > 100 | 10 ± 0.7 | 18 ± 0.55 | > 100 | > 100 | 9.6 ± 1.2 | 10.2 ± 0.9 | > 100 | 19 ± 0.69 | >100 | >125 | 12 ± 0.9 | >100 | EC50 (Yellow Fever virus): > 100 µM; Minimum cytotoxic conc. [13]: >100 µM; EC50 (Reovirus-1): > 100 µM; MIC [14]: 16 µg/mL (≈ 43.5 µM); Diameter of growth inhibition zone, CA [15]: 10.8 ± 1.5 mm; EC50 (Punta Toro virus): > 100 µM; MIC [16]: 32 µg/mL (≈ 87 µM); MIC [17]: 64 µg/mL (≈ 174 µM); MIC [18]: 32 µg/mL (≈ 87 µM); EC50 (Influenza B B/Ned/537/05): > 100 µM; Diameter of growth inhibition zone, ST [19]: 10 ± 0.72 mm; Diameter of growth inhibition zone, LC [20]: 14 ± 0.3 mm; MIC [21]: 32 µg/mL (≈ 87 µM); MIC [22]: 32 µg/mL (≈ 87 µM); MIC [23]: 64 µg/mL (≈ 174 µM); EC50 (Human Coronavirus (229E)): > 100 µM; MIC [24]: 64 µg/mL (≈ 174 µM); MIC [25]: 16 µg/mL (≈ 43.5 µM); EC50 (Coxsackie virus B4): > 100 µM
2 | Cc1ccc(S(=O)(=O)N2C(=O)CSC2c2ccc(Cl)cc2)cc1 (stereo not drawn) [5g, 2-(4-Chlorophenyl)-3-[(4-methylphenyl)sulfonyl]-1,3-thiazolidin-4-one] | > 100 | > 100 | > 100 | 22 ± 0.63 | 12 ± 0.12 | 12 ± 1.43 | > 100 | > 100 | 18 ± 0.33 | 24 ± 1.5 | > 100 | > 100 | 13 ± 0.63 | 18 ± 1.1 | > 100 | 23 ± 0.32 | >100 | >125 | 12 ± 1.8 | >100 | EC50 (Yellow Fever virus): > 100 µM; Minimum cytotoxic conc. [13]: >100 µM; EC50 (Reovirus-1): > 100 µM; MIC [14]: 4 µg/mL (≈ 10.9 µM); Diameter of growth inhibition zone, CA [15]: 20 ± 1.5 mm; EC50 (Punta Toro virus): > 100 µM; MIC [16]: 8 µg/mL (≈ 21.7 µM); MIC [17]: 16 µg/mL (≈ 43.5 µM); MIC [18]: 8 µg/mL (≈ 21.7 µM); EC50 (Influenza B B/Ned/537/05): > 100 µM; Diameter of growth inhibition zone, ST [19]: 12 ± 0.9 mm; Diameter of growth inhibition zone, LC [20]: 14 ± 0.4 mm; MIC [21]: 32 µg/mL (≈ 87 µM); MIC [22]: 8 µg/mL (≈ 21.7 µM); MIC [23]: 8 µg/mL (≈ 21.7 µM); EC50 (Human Coronavirus (229E)): > 100 µM; MIC [24]: 4 µg/mL (≈ 10.9 µM); MIC [25]: 16 µg/mL (≈ 43.5 µM); EC50 (Coxsackie virus B4): > 100 µM
3 | Cc1ccc(S(=O)(=O)N2C(=O)CSC2c2ccccc2F)cc1 (stereo not drawn) [5h, 2-(2-Fluorophenyl)-3-[(4-methylphenyl)sulfonyl]-1,3-thiazolidin-4-one] | > 100 | > 100 | > 100 | 19 ± 1.1 | 10 ± 0.5 | 10 ± 1.7 | > 100 | > 100 | 14 ± 0.62 | 20 ± 0.6 | > 100 | > 100 | 15 ± 1.2 | 12 ± 0.66 | > 100 | 23.8 ± 0.9 | >100 | 111 | 19 ± 1.1 | >100 | EC50 (Yellow Fever virus): > 100 µM; Minimum cytotoxic conc. [13]: >100 µM; EC50 (Reovirus-1): > 100 µM; MIC [14]: 4 µg/mL (≈ 11.4 µM); Diameter of growth inhibition zone, CA [15]: 15 ± 0.56 mm; EC50 (Punta Toro virus): > 100 µM; MIC [16]: 32 µg/mL (≈ 91.1 µM); MIC [17]: 16 µg/mL (≈ 45.5 µM); MIC [18]: 8 µg/mL (≈ 22.8 µM); EC50 (Influenza B B/Ned/537/05): > 100 µM; Diameter of growth inhibition zone, ST [19]: 14 ± 1.3 mm; Diameter of growth inhibition zone, LC [20]: 19 ± 1.2 mm; MIC [21]: 64 µg/mL (≈ 182 µM); MIC [22]: 32 µg/mL (≈ 91.1 µM); MIC [23]: 16 µg/mL (≈ 45.5 µM); EC50 (Human Coronavirus (229E)): > 100 µM; MIC [24]: 8 µg/mL (≈ 22.8 µM); MIC [25]: 8 µg/mL (≈ 22.8 µM); EC50 (Coxsackie virus B4): > 100 µM
